Assay results as given in ChEMBL document CHEMBL3585302, “Synthesis and antibacterial activities of cadiolides A, B and C and analogues” (Bioorg Med Chem, 2015).

Columns and labels:
Bacillus cereus = experiment: Antibacterial activity against Bacillus cereus CECT 148 assessed as inhibition of microbial growth incubated for 18 hrs by 2-fold microtiter broth dilution method; assay type: functional, organism-based; settings: CECT 148, 18 h
Summary of the method: (§1)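 Compounds in DMSO, ten 2-fold serial dilutions (125 down to 0.24 µg/mL tested). Bacteria at OD620 = 0.001 in Nutrient Broth mixed 1:1 with dilutions. Incubated overnight (18 h) at 28°C or 37°C according to strain. Growth read turbidimetrically at OD620. MIC is the lowest concentration giving complete growth inhibition. Triplicate runs. Tetracycline as reference.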

Staphylococcus aureus = experiment: Antibacterial activity against Staphylococcus aureus CECT 86 assessed as inhibition of microbial growth incubated for 18 hrs by 2-fold microtiter broth dilution method; assay type: functional, organism-based; settings: CECT 86, 18 h; summary of the method: as §1
Enterococcus faecalis = experiment: Antibacterial activity against Enterococcus faecalis CECT 481 assessed as inhibition of microbial growth incubated for 18 hrs by 2-fold microtiter broth dilution method; assay type: functional, organism-based; settings: CECT 481, 18 h; summary of the method: as §1
Salmonella typhi = experiment: Antibacterial activity against Salmonella typhi CECT 409 assessed as inhibition of microbial growth incubated for 18 hrs by 2-fold microtiter broth dilution method; assay type: functional, organism-based, Salmonella enterica subsp. enterica serovar Typhi; settings: Salmonella enterica, CECT 409, 18 h
Summary of the method: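 Compounds in DMSO, ten 2-fold serial dilutions (125 down to 0.24 µg/mL), mixed 1:1 with bacteria in Nutrient Broth at OD620 = 0.001. Incubated overnight (18 h) at 28 or 37 °C depending on strain. Growth read turbidimetrically at OD620; MIC is the lowest concentration completely inhibiting growth, per CLSI. Triplicate runs; tetracycline reference.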

Escherichia coli [1] = experiment: Antibacterial activity against Escherichia coli CECT 405 assessed as inhibition of microbial growth incubated for 18 hrs by 2-fold microtiter broth dilution method; assay type: functional, organism-based; settings: CECT 405, 18 h; summary of the method: as §1
[2] = system: Pectobacterium carotovorum; experiment: Antibacterial activity against Erwinia carotovora CECT 225 assessed as inhibition of microbial growth incubated for 18 hrs by 2-fold microtiter broth dilution method; assay type: functional, organism-based; settings: CECT 225, 18 h; summary of the method: as §1
Bacillus subtilis = experiment: Antibacterial activity against Bacillus subtilis CECT 35 assessed as inhibition of microbial growth incubated for 18 hrs by 2-fold microtiter broth dilution method; assay type: functional, organism-based; settings: CECT 35, 18 h; summary of the method: as §1
Escherichia coli [3] = experiment: Antibacterial activity against Escherichia coli CECT 100 assessed as inhibition of microbial growth incubated for 18 hrs by 2-fold microtiter broth dilution method; assay type: functional, organism-based; settings: CECT 100, 18 h; summary of the method: as §1
[4] = Cytotoxicity against human neutrophils assessed as reduction in cell viability at 100 uM incubated for 24 hrs by MTT assay; assay type: cell-based; settings: neutrophil
Summary of the method: (§2)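 Neutrophils from buffy coats of healthy donors were isolated by Ficoll-Hypaque gradient and seeded at 2 x 10⁵ cells/mL in supplemented RPMI. Exposed to 30 or 100 µM for 24 h at 37 °C, then MTT (2 mg/mL in PBS) added for 3 h. Formazan dissolved in DMSO and read at 560 and 630 nm. Mean ± SEM of n=6-9 independent experiments, compared against vehicle.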

[5] = Cytotoxicity against human neutrophils assessed as reduction in cell viability at 30 uM incubated for 24 hrs by MTT assay; assay type: cell-based; settings: neutrophil; summary of the method: as §2
[6] = Selectivity index, ratio of cytotoxicity against human neutrophils by MTT assay to antibacterial IC50 against Staphylococcus aureus CECT 86; assay type: toxicity; settings: read-out: Selectivity Index
[7] = Selectivity index, ratio of cytotoxicity against human neutrophils by MTT assay to antibacterial IC50 against Enterococcus faecalis CECT 481; assay type: toxicity; settings: read-out: Selectivity Index
[8] = Selectivity index, ratio of cytotoxicity against human neutrophils by MTT assay to antibacterial IC50 against Salmonella typhi CECT 409; assay type: toxicity; settings: read-out: Selectivity Index
[9] = Selectivity index, ratio of cytotoxicity against human neutrophils by MTT assay to antibacterial IC50 against Escherichia coli CECT 405; assay type: toxicity; settings: read-out: Selectivity Index
[10] = Toxicity in human neutrophils assessed as induction of apoptosis at 30 and 100 uM incubated for 24 hrs by annexin V-FITC and propidium iodide staining based cytofluorometry; assay type: cell-based; settings: neutrophil
Summary of the method: (§3)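 Freshly isolated donor neutrophils (2 x 10⁶ cells/mL stock, diluted into supplemented RPMI) cultured 24 h with 30 or 100 µM. Stained with annexin V-FITC/propidium iodide; 1 x 10⁴ cells analysed by flow cytometry. Gating: annexin V+/PI− apoptotic, V+/PI+ late apoptotic/necrotic, V−/PI− viable. Mean ± SEM, n=3, compared against vehicle.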

[11] = Toxicity in human neutrophils assessed as cell survival at 30 uM incubated for 24 hrs by annexin V-FITC and propidium iodide staining based cytofluorometry; settings: neutrophil; summary of the method: as §3
[12] = Toxicity in human neutrophils assessed as induction of necrosis at 100 uM incubated for 24 hrs by annexin V-FITC and propidium iodide staining based cytofluorometry; assay type: cell-based; settings: neutrophil; summary of the method: as §3
[13] = Selectivity index, ratio of cytotoxicity against human neutrophils by annexin V-FITC and propidium iodide staining based cytofluorometry to antibacterial IC50 against Staphylococcus aureus CECT 86; assay type: toxicity; settings: read-out: Selectivity Index
[14] = Selectivity index, ratio of cytotoxicity against human neutrophils by annexin V-FITC and propidium iodide staining based cytofluorometry to antibacterial IC50 against Enterococcus faecalis CECT 481; assay type: toxicity; settings: read-out: Selectivity Index
[15] = Selectivity index, ratio of cytotoxicity against human neutrophils by annexin V-FITC and propidium iodide staining based cytofluorometry to antibacterial IC50 against Salmonella typhi CECT 409; assay type: toxicity; settings: read-out: Selectivity Index
[16] = Selectivity index, ratio of cytotoxicity against human neutrophils by annexin V-FITC and propidium iodide staining based cytofluorometry to antibacterial IC50 against Escherichia coli CECT 405; assay type: toxicity; settings: read-out: Selectivity Index

SMILES	IC50 (Bacillus cereus)	MIC (Bacillus cereus)	IC50 (Staphylococcus aureus)	MIC (Staphylococcus aureus)	IC50 (Enterococcus faecalis)	MIC (Enterococcus faecalis)	IC50 (Salmonella typhi)	MIC (Salmonella typhi)	IC50 (Escherichia coli [1])	MIC (Escherichia coli [1])	MIC [2]	MIC (Bacillus subtilis)	IC50 (Escherichia coli [3])	MIC (Escherichia coli [3])	Activity [4]	Activity [5]	selectivity ratio [6]	selectivity ratio [7]	selectivity ratio [8]	selectivity ratio [9]	also measured
O=C1O/C(=C\c2ccc(O)c(Br)c2)C(c2ccc(O)c(Br)c2)=C1C(=O)c1ccc(O)c(Br)c1	3.06 µM	1.95 µg/mL	3.06 µM	1.95 µg/mL	3.06 µM	1.95 µg/mL	3.06 µM	1.95 µg/mL	3.06 µM	1.95 µg/mL	125 µg/mL	125 µg/mL	> 196 µM	> 125 µg/mL	Toxic	Non-toxic	5	5	5	5	Activity [10]: Non-toxic; Activity [11]: Non-toxic; Activity [12]: 98%; selectivity ratio [13]: 5; selectivity ratio [14]: 5; selectivity ratio [15]: 5; selectivity ratio [16]: 5
O=C1O/C(=C\c2ccc(O)c(Br)c2)C(c2cc(Br)c(O)c(Br)c2)=C1C(=O)c1ccc(O)c(Br)c1	2.72 µM	1.95 µg/mL	2.72 µM	1.95 µg/mL	2.72 µM	1.95 µg/mL	2.72 µM	1.95 µg/mL	2.72 µM	1.95 µg/mL	125 µg/mL	125 µg/mL	> 175 µM	> 125 µg/mL	Toxic	Non-toxic	5	5	5	5	Activity [10]: Non-toxic; Activity [11]: Non-toxic; Activity [12]: 36%; selectivity ratio [13]: 5; selectivity ratio [14]: 5; selectivity ratio [15]: 5; selectivity ratio [16]: 5
O=C1O/C(=C\c2ccc(O)c(Br)c2)C(c2ccc(O)c(Br)c2)=C1C(=O)c1ccco1	3.66 µM	1.95 µg/mL	3.66 µM	1.95 µg/mL	3.66 µM	1.95 µg/mL	3.66 µM	1.95 µg/mL	3.66 µM	1.95 µg/mL	125 µg/mL	125 µg/mL	29.4 µM	15.6 µg/mL	Toxic	Non-toxic	5	5	5	5	Activity [10]: Non-toxic; Activity [11]: Non-toxic; Activity [12]: 95%; selectivity ratio [13]: 5; selectivity ratio [14]: 5; selectivity ratio [15]: 5; selectivity ratio [16]: 5
